The subject of one test is LPA1 GPCR. Particulars: cited from earlier work.
In the next test the test system is LPA2 GPCR. Particulars: cited from earlier work.
A further test addresses Recombinant ATX (Homo sapiens, UniProt Q13822). It counts as biochemical. Particulars: for Mechanism of ATX inhibition: assigned by lowest averaged percent residuals of curve fitting. In a few lines: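 Recombinant autotaxin ([…]) with test compound at various concentrations, in pH 8.0 Tris-HCl 50 mM buffer with NaCl 140 mM, KCl 3 mM, MgCl2 and CaCl2 1 mM each, and fatty-acid-free BSA 15 μM; LPA 18:1 as positive control. Fluorescence (ex 485/em 538 nm) read at start and after 2 h, 37 °C; activity as percent of vehicle, triplicate wells. For mechanism, FS-3 varied 0.3–20 μM at three inhibitor levels; competitive, uncompetitive, mixed and non-competitive models fitted simultaneously to give Ki.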

The next test concerns the target LPA5 (Homo sapiens, UniProt Q9H1C0). In words: LPA5-mediated calcium mobilization in B103 cells stably expressing LPA5. The test is classed as cell-based. The note with it: concentrations above 1 μM, p < 0.05. For orientation: A change in cytosolic calcium serves as a functional read-out for many receptors and channels.

The values that follow come from PMC3040411 (Bioorganic & medicinal chemistry letters, 2010).

LPA5, sequence (Q9H1C0 whole entry, species assumed): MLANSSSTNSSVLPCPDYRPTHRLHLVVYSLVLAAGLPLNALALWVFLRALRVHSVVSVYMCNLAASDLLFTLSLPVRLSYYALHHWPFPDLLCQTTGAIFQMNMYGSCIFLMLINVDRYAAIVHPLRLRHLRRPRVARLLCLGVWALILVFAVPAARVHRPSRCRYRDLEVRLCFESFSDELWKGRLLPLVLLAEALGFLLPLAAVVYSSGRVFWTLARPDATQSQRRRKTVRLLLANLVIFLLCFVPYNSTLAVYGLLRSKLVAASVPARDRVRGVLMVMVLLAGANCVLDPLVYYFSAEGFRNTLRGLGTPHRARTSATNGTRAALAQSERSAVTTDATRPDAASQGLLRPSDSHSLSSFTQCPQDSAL

For 1-acyl-2,3-glycerophosphate [CPA], the “LPA1 GPCR activation” value with LPA1 GPCR is reported as “weak agonist”. The “LPA2 GPCR activation” value in the test on LPA2 GPCR is given as “weak agonist”.
With `CCCCCCCCCCCCCCCCCC(=O)OC[C@H]1CCP(=O)([O-])O1.[Na+]` [R-3-CCPA], at Recombinant ATX (FS-3 1 μM, 2 hours at 37 °C), the “Potency in ATX inhibition relative to S-3-CCPA” value is “approximately 2 fold”. The “Mechanism of ATX inhibition” value at Recombinant ATX is “mixed mode”.
As for `CCCCCCCCCCCCCCCCCC(=O)OC[C@@H]1CCP(=O)([O-])O1.[Na+]` [S-3-CCPA], the “Mechanism of ATX inhibition” value on Recombinant ATX is reported as “mixed mode”. In addition, at LPA5, the “Efficacy for LPA5-mediated calcium mobilization compared with R-3-CCPA” value was “significantly higher”.
